High-throughput results deposited in PubChem BioAssay by several laboratories.
The list is not random: actives were taken first. Their share in the collection is about 9.4%.
CSC inhib – cancer stem cell inhibition | cancer stem cell-like cells viability, luminescence | inhibition, % at 7.5 µM | actives 1.1% (n = 300,000) | AID 2717; in the data active means inhibition above about 75%; tested in HMLE shEcad cells
SKKanGAS inh – inhibitors of SKKanGAS S. pyogenes growth in kanamycin (SK-promoter or general growth effect); BacTiter-Glo, 6 h; inhibition, % at 7.5 µM; actives 1.3% (n = 300,000); AID 1662;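 active means mean replicate score, as percent of positive control median, at least 50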;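 further: strain carries kanamycin resistance gene driven by streptokinase promoter and grows in 40 µg/ml kanamycin; loss of luminescence reflects streptokinase promoter inhibition or plain growth inhibition; 0% = median of DMSO wells and 100% = positive control at its reference dose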
L major viab – reduces viability of Leishmania major promastigotes; resazurin fluorescence viability; inhibition, % at 10 µM; actives 9% (n = 200,000); in the data active means inhibition above about 50%;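 further: promastigotes grown with compound for 44 hours at 28 °C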
T cruzi repl – blocks replication of Trypanosoma cruzi; inhibition, % (no concentration beside the values); actives 1.4% (n = 300,000); T. cruzi beta-gal in NIH3T3, luminescence, 90 h;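 active means mean inhibition across valid replicates above about 55%, limit read from the data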;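 further: signal also drops with host cell toxicity which is not excluded here; 0% = plate median of DMSO wells and 100% = zero luminescence signal; higher percent means less beta-gal luminescence so fewer parasites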
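assay system = mouse NIH/3T3 fibroblasts infected with β-gal-expressing T. cruzi Tulahuen C4 | input = 5,000 NIH/3T3 host cells per well | buffer or medium = DMEM plus 2% FBS | timing = 3 h host attachment, then at least 90 h co-culture | measured by = GalScreen luminescence, 60 min | evaluation = luminescence reflecting intracellular parasite burden, expressed as percent inhibition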
Mdm2 MdmX PPI – disrupts the human Mdm2-MdmX interaction; SaOS-2 split-luciferase Mdm2/MdmX complementation, luminescence; inhibition, % at 8 µM; actives 3% (n = 330,000); AID 485346;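 active means inhibition of at least 50% at 8 µM in the primary screen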
Beta apoptosis – beta cell apoptosis inhibition | AID 435005 | actives 0.8% (n = 300,000) | protection from apoptosis, % (concentration not given with the values) | INS-1E cytokine-induced death, ATP luminescence, 48 h; percent of positive-control rescue, neutral wells zero;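 active means Every replicate reaches about 75%, or at least half do and their mean reaches it too, limit read from the data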;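 further: 0% = cytokine-treated negative control wells and 100% = positive control rescue; higher means more ATP so stronger rescue from cytokine killing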
* marks the source's active call; other numbers are inactive results; / = no result given.

SMILES | CSC inhib | SKKanGAS inh | L major viab | T cruzi repl | Mdm2 MdmX PPI | Beta apoptosis
COc1ccc(C)cc1NC(=O)c1ccc(NS(=O)(=O)c2cccs2)cc1 | 11 | 13 | / | 2 | 8 | 4
CC1=CC2=NC(=O)/C(=C\c3cccn3CCOc3cccc(C)c3)C(=N)N2O1 | 4 | -2 | 13 | 12 | -14 | 5
Cc1cccc(N=c2c([N+](=O)[O-])nn(-c3ccc(Cl)cc3)n2O)c1 | 11 | 29 | 79* | 51 | -26 | 5
COC(=O)c1ccccc1S(=O)(=O)N1Cc2cc([N+](=O)[O-])ccc2Oc2ccccc21 | -15 | 12 | 86* | 5 | -16 | 2
CCOc1ccc(C(=O)Nc2ccc(-c3nc4ccccc4[nH]3)cc2)cc1[N+](=O)[O-] | -7 | 5 | -3 | -6 | 50 | 12
Cc1c(Cl)c([N+](=O)[O-])nn1CC(=O)Nc1ccc2c(c1)OCO2 | -14 | 5 | 81* | 14 | 6 | -5
O=C(O)c1ccccc1-n1c2ccccc2c2ccccc21 | -11 | -6 | / | -6 | 16 | -4
CC(OC(=O)c1ccc([N+](=O)[O-])s1)C(=O)Nc1ncc(Cl)cc1Cl (stereo unspecified) | -3 | 11 | 100* | 22 | 10 | 7
CCOC(=O)c1c(-c2ccc(OC)cc2)csc1NC(=O)CCN1CCOCC1 | -6 | / | 84* | / | 24 | -3
O=C(CCN1C(=O)/C(=C/c2ccccc2)SC1=S)NCCCN1CCOCC1 | 42 | 8 | / | 55* | -11 | -7
CCOc1c2ccc(C(=O)NCC34CC5CC(CC(C5)C3)C4)cc2nn1CC | 0 | 16 | 86* | -3 | -16 | 0
c1ccc(-c2csc3nnc(SCc4ccc5c(c4)OCCO5)n23)cc1 | -3 | 3 | 56* | 20 | 10 | -11
CCCN(C(=O)CSc1nc(C2CC2)n(-c2ccccc2)n1)C1CCS(=O)(=O)C1 (stereo unspecified) | / | / | / | / | 15 | -1
COc1ccc(C2NCCc3c2[nH]c2ccccc32)cc1CSc1nc2ccccc2s1 (stereo unspecified) | 116* | 11 | 60* | 19 | / | -3
CCOc1cc(N2CCOCC2)c(OCC)cc1NC(=O)COC(=O)c1cc2ccccc2cc1O | -5 | 2 | 62* | 1 | 25 | -1
COc1cc(CNCc2ccccn2)ccc1OCc1ccc(Cl)cc1Cl | -3 | 45 | 99* | 10 | 36 | 4
COc1ccc(/C=C2\COc3ccccc3C2=O)cc1OC | 24 | -5 | 100* | 1 | 11 | -1
COc1cccc(NC(=O)CCC2CCN(C(=O)c3cccc(NC(C)=O)c3)CC2)c1 | 12 | 1 | / | -4 | 24 | -2
CC(=O)c1cccc(Nc2cc(C)nc3c(C)cc(C)cc23)c1 | 1 | -11 | 100* | 56* | -6 | 18
CCCCN(C)CCCNC(=O)c1ccc2c(c1)N(CC)C(=O)c1ccccc1S2=O (stereo unspecified) | -8 | -4 | / | 61* | 11 | -3
CCOc1ccc(CN2CCN(Cc3cc4ccccc4[nH]3)CC2CCO)cc1 (stereo unspecified) | / | 3 | 79* | 60* | / | /
COc1ccc2c(c1)Cc1sc(NC(=O)c3ccccc3)nc1-2 | 1 | 12 | 9 | 20 | -9 | 3
CC(C)N(C)Cc1cn(C)nc1-c1ccc(Oc2ccccc2)cc1 | 13 | 3 | / | -2 | 7 | -4
CC(/C=C1\SC(=Nc2cccnc2)NC1=O)=C\c1ccccc1 | 61 | 56* | / | -17 | 25 | 16
CCOc1ccccc1C(=O)N[C@H](C(=O)Nc1cc(S(=O)(=O)N(C)C)ccc1OC)C(C)C | 2 | -5 | 5 | 7 | -18 | -12
CN(C)S(=O)(=O)c1cccc(NC(=O)CSc2nc3ccccc3n2-c2ccccc2)c1 | 11 | 9 | 9 | 12 | 36 | 13
CC(CNC(=O)c1ccc(C#N)cc1)NC(=O)c1ccc(C#N)cc1 (stereo unspecified) | 1 | -3 | / | -10 | / | 5
